14 compounds from ChEMBL document CHEMBL3102766, “Thiodiketopiperazines from the marine-derived fungus Phoma sp. OUCMDZ-1847” (J Nat Prod, 2014) can be followed below.

Active and inactive are the calls of the source. No cut-off for these calls is given here.

What all share (assay type): functional, cell-based
The subject of one assay is HL-60. Description: Cytotoxicity against human HL60 cells after 72 hrs by MTT assay. To be noted: for IC50: HL-60, 72 h. On the technique in general: Tetrazolium assays rely on reduction of a dye to a coloured formazan, in cell work by metabolically active cells.
Another assay relates to MGC-803. Description: Cytotoxicity against human MGC803 cells after 24 hrs by SRB assay. To be noted: for IC50: MGC-803, 24 h. An outline of the steps: (§1)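 Cytotoxicity against the tumor cell lines was read out by the SRB method, with adriamycin run as the positive control.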
Background: In SRB staining, fixed cells bind dye roughly in proportion to their protein.

A further assay has as its system K562. Nature of the assay: Cytotoxicity against human K562 cells after 72 hrs by MTT assay. To be noted: for IC50: K562, 72 h.
Another assay concerns HCT-116. Nature of the assay: Cytotoxicity against human HCT116 cells after 72 hrs by MTT assay. To be noted: for IC50: HCT-116, 72 h.
For the next assay, the system named is A549. Description: Cytotoxicity against human A549 cells after 24 hrs by SRB assay. To be noted: for IC50: A549, 24 h. In a few lines: as §1

In general, IC50 refers to the concentration that gives 50% inhibition. For the compound `O=C1C=C[C@H](O)[C@@H]2[C@@H]1C[C@@]13SS[C@]4(C[C@H]5C(=O)C[C@H](O)[C@H](O)[C@H]5N4C1=O)C(=O)N23`, the IC50 with HL-60 is 3.5 µM; in the assay on MGC-803, 3.4 µM; with K562, above 10 µM; in the assay with HCT-116, 7.1 µM; in the assay with A549 it was above 10 µM.
In the case of `O=C1C[C@@H]2SS[C@@]34C[C@@H]1[C@@H]([C@H]2O)N3C(=O)[C@@]12C[C@H]3C(=O)C[C@H](SS1)[C@H](O)[C@H]3N2C4=O`, the outcome with HL-60, with MGC-803, in the assay with K562, in the assay with HCT-116 and with A549 was inactive.
For the compound `O=C1C[C@H]2S[C@@]34C[C@@H]1[C@@H]([C@H]2O)N3C(=O)[C@@]12C[C@H]3C(=O)[C@@H](S1)[C@H](O)[C@H](O)[C@H]3N2C4=O`, the outcome in the assay with HL-60, in the assay on MGC-803, with K562, in the assay on HCT-116 and with A549 was inactive.
On to `CS[C@@]1(Cc2ccccc2)NC(=O)[C@]2(SC)CC3=CC=C[C@H](O)[C@H]3N2C1=O`, for which the IC50 was above 10 µM in the assay with HL-60; 8.5 µM in the assay on MGC-803; above 10 µM in the assay on K562; above 10 µM with HCT-116; above 10 µM in the assay on A549.
For the compound `CS[C@@]12CC3=CC=C[C@H](O)[C@H]3N1C(=O)/C(=C/c1ccccc1)NC2=O`, the result with HL-60, in the assay with MGC-803, in the assay on K562, in the assay on HCT-116 and with A549 was inactive.
As to `CS[C@@]12C[C@@H]3C(=O)C=C[C@H](O)[C@H]3N1C(=O)[C@]1(SC)C[C@@H]3C(=O)C=C[C@H](O)[C@H]3N1C2=O`, the IC50 was 3.5 µM with HL-60; 4.2 µM with MGC-803; above 10 µM in the assay on K562; 4 µM with HCT-116; above 10 µM in the assay on A549.
As for `O=C1C[C@H]2SS[C@@]34C[C@@H]1[C@@H]([C@H]2O)N3C(=O)[C@@]12C[C@H]3C(=O)C[C@@H](S1)[C@H](O)[C@H]3N2C4=O`, the outcome with HL-60, in the assay on MGC-803, in the assay with K562, with HCT-116 and in the assay on A549 was inactive.
As for `O=C1N2[C@H]3[C@H](C[C@]24SS[C@]12C[C@H]1[C@@H]([C@@H](O)CC[C@@H]1O)N2C4=O)[C@@H](O)CC[C@@H]3O`, the outcome in the assay with HL-60, in the assay on MGC-803, with K562, in the assay with HCT-116 and in the assay on A549 was inactive.
For `COc1cccc2c1C(=O)c1c(O)c3c(c(O)c1C2=O)C[C@@](O)(C(=O)CO)C[C@@H]3O[C@H]1C[C@H](N)[C@H](O)[C@H](C)O1` [DOXORUBICIN], the IC50 was found to be 0.17 µM in the assay with MGC-803 and 0.16 µM in the assay with A549.
With `O=C1C[C@@H]2S[C@@]34C[C@@H]1[C@@H]([C@H]2O)N3C(=O)[C@@]12C[C@H]3C(=O)C[C@H](S1)[C@H](O)[C@H]3N2C4=O`, the outcome in the assay with HL-60, in the assay on MGC-803, in the assay with K562, in the assay on HCT-116 and in the assay with A549 was inactive.
Regarding `O=C1C=C[C@H](O)[C@@H]2[C@@H]1C[C@@]13SS[C@]4(C[C@H]5C(=O)C=C[C@H](O)[C@H]5N4C1=O)C(=O)N23`, the IC50 was 1.6 µM with HL-60; 5.2 µM in the assay on MGC-803; 4.6 µM with K562; above 10 µM in the assay with HCT-116; above 10 µM in the assay with A549.
For `O=C1C[C@@H]2SS[C@@]34C[C@@H]1[C@@H]([C@H]2O)N3C(=O)[C@@]12C[C@H]3C(=O)[C@H](S1)[C@H](O)[C@H](O)[C@H]3N2C4=O`, the result in the assay on HL-60, in the assay with MGC-803, with K562, in the assay on HCT-116 and in the assay on A549 was inactive.
With `O=C1C[C@H](O)[C@H](O)[C@@H]2[C@H]1C[C@@]13SS[C@]4(C[C@H]5C(=O)C[C@H](O)[C@H](O)[C@H]5N4C1=O)C(=O)N23`, the result with HL-60, with MGC-803, in the assay with K562, in the assay with HCT-116 and in the assay on A549 was inactive.
With `O=C1C=C[C@H](O)[C@@H]2[C@@H]1C[C@@]13SS[C@]4(C[C@@H]5C(=O)C=C[C@H](O)[C@H]5N4C1=O)C(=O)N23` [EPICORAZINE A], the IC50 is 0.05 µM with HL-60; 2.7 µM with MGC-803; 1.5 µM in the assay on K562; 0.33 µM in the assay on HCT-116; 2.3 µM in the assay with A549.
